{"source": "paper PMC4832308", "about": "(Cancer, 2015)", "key": {"Ki67": {"test_system": "Ki67", "experiment": "immuno‐histochemical staining of tumor biopsies", "type": "in vivo, human", "settings": "pre‐ vs on‐treatment (days 15‐22), HCC and salivary gland tumor, 30‐mg/d cohort", "summary_of_the_method": "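Optional pretreatment and on-treatment (days 15–22) tumor biopsies from 2 patients in the 30-mg/d cohort (HCC and salivary gland tumor). Paraffin-embedded sections were immunostained per antibody (pS6RP, p4EBP1, pAKT, Ki-67) or TUNEL-labelled, then scored by quantitative image analysis.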"}, "[1]": {"experiment": "plasma pharmacokinetics in patients", "type": "in vivo, human"}, "[2]": {"test_system": "U87 glioblastoma multiforme", "settings": "cited from earlier work"}}, "data": [{"smiles": "CO[C@H]1CC[C@H](N2C(=O)CNc3ncc(-c4ccc(C(C)(C)O)nc4)nc32)CC1", "note": "[CC‐223]", "values": [{"measurement": "Ki67 staining in tumor biopsies", "setting": "Ki67", "result": "Significant inhibition"}, {"measurement": "dose dependence of Cmax and AUC from time 0 to infinity", "setting": "[1]; 30‐ to 60‐mg dose range, single or multiple doses", "result": "dose‐proportional"}, {"measurement": "half-life", "setting": "[1]; human, plasma, oral", "result": "4.86 to 5.64", "unit": "h"}, {"measurement": "ratio of AUC0‐24 between day 15 and day 1", "setting": "[1]; multiple dosing", "result": "≤ 22", "unit": "%"}, {"measurement": "single‐agent activity in xenograft model", "setting": "[2]", "result": "single‐agent activity"}]}]}
